# Laboratory results reported in ChEMBL document CHEMBL4680339, “Synthesis and bioevaluation of N-(3,4,5-trimethoxyphenyl)-1H-pyrazolo[3,4-b]pyridin-3-amines as tubulin polymerization inhibitors with anti-angiogenic effects” (Bioorg Med Chem, 2021).
# Calls of active or inactive are those of the source. The calls are words filed in the database; no cut-off is given here.
# Assays:
# HeLa = experiment: Antiproliferative activity against human HeLa cells assessed as reduction in cell growth incubated for 72 hrs by MTT assay; assay type: functional, cell-based
# Outline: (§1)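 Log-phase cells seeded at 5 × 10³/well and grown 24 h, then exposed to graded compound concentrations for 72 h. MTT (5 mg/mL) added for 4 h; formazan dissolved in DMSO and absorbance read at 490 nm. IC50 calculated from growth inhibition; means ± SD of triplicate experiments.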
# A549 = experiment: Antiproliferative activity against human A549 cells assessed as reduction in cell growth incubated for 72 hrs by MTT assay; assay type: functional, cell-based; details: A549, 72 h; outline: as §1
# HepG2 = experiment: Antiproliferative activity against human HepG2 cells assessed as reduction in cell growth incubated for 72 hrs by MTT assay; assay type: functional, cell-based; details: HepG2, 72 h; outline: as §1
# HCT-116 = experiment: Antiproliferative activity against human HCT-116 cells assessed as reduction in cell growth incubated for 72 hrs by MTT assay; assay type: functional, cell-based; details: HCT-116, 72 h; outline: as §1
# WI-38 = experiment: Cytotoxicity against human WI-38 cells assessed as reduction in cell growth incubated for 72 hrs by MTT assay; assay type: cell-based; details: WI-38, 72 h; outline: as §1
# MCF7 [1] = experiment: Antiproliferative activity against human MCF7 cells assessed as reduction in cell growth incubated for 72 hrs by MTT assay; assay type: functional, cell-based; details: MCF7, 72 h; outline: as §1
# MCF7 [2] = experiment: Disruption of microtubule organization in human MCF7 cells assessed as microtubules spindle shrinkage around the centre of the cell at 100 nM incubated for 6 hrs by immunofluorescence based laser scanning confocal microscopic analysis; assay type: functional
# Outline: (§2)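 MCF-7 cells (3 × 10⁴) grown 24 h in confocal dishes, then treated 6 h with compound. Fixed in prewarmed 4% paraformaldehyde, permeabilized with 0.5% Triton X-100, blocked with 10% goat serum. Stained with mouse anti-tubulin (4 °C overnight), Alexa Fluor 488 secondary, and DAPI. Imaged by laser scanning confocal microscopy.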
# HUVEC [3] = experiment: Antivascular activity against HUVEC assessed as reduction in tube formation incubated for 6 hrs by matrigel based inverted fluorescence microscopic analysis; assay type: functional, cell-based; details: Homo sapiens, dose 0.1-1 µM
# Outline: (§3)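 Matrigel polymerized 30 min at 37 °C. HUVECs in ECM medium with 20% FBS seeded at 5 × 10⁴/well with compound at 0, 0.1, 0.5 or 1 μM. After 6 h, tubule formation was photographed under an inverted microscope (×100).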
# HUVEC [4] = experiment: Antivascular activity against HUVEC assessed as reduction in tube formation at 1 microM incubated for 6 hrs by matrigel based inverted fluorescence microscopic analysis; assay type: functional; details: Homo sapiens; outline: as §3
# MCF7 [5] = experiment: Induction of apoptosis in human MCF7 cells; assay type: functional, cell-based
# MCF7 [6] = experiment: Induction of cell cycle arrest in human MCF7 cells assessed as accumulation in G1 phase at 5 nM incubated for 24 hrs by PI staining based flow cytometry analysis (reference value: 63.70 %); assay type: functional
# HUVEC [7] = experiment: Antimigratory activity against human HUVEC assessed as cell migration rate at 0.1 uM incubated for 24 hrs by wound healing assay (reference value: 100 %); assay type: functional
# HUVEC [8] = experiment: Downregulation of MMP-9 protein expression in HUVEC at 0.05 to 1 uM incubated for 24 hrs by Western blot analysis; assay type: functional; details: Homo sapiens, dose 0.05-1 µM
# Outline: (§4)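 HUVECs exposed to various compound concentrations for 24 h. MMP-9 and TIMP-1 measured by western blot: RIPA lysates, equal protein loads on 8–12% SDS-PAGE, nitrocellulose transfer, primary antibodies overnight at 4 °C, HRP secondary, ECL detection.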
# MCF7 [9] = experiment: Induction of cell cycle arrest in human MCF7 cells assessed as accumulation in G2/M phase at 5 nM incubated for 24 hrs by PI staining based flow cytometry analysis (reference value: 16.81 %); assay type: functional
# HUVEC [10] = experiment: Antivascular activity against HUVEC assessed as disruption of vascular structure incubated for 6 hrs by matrigel based inverted fluorescence microscopic analysis; assay type: functional, cell-based; details: Homo sapiens, dose 0.1-1 µM
# Outline: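 Capillary-like networks were formed by HUVECs on Matrigel over 6 h, then exposed to vehicle or compound (0.1, 0.5, 1 μM) in serum-free DMEM for 6 h and photographed. Remaining tubes were counted; disruption = [1 − (tubes treated/tubes vehicle)] × 100%.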
# MCF7 [11] = experiment: Induction of cell cycle arrest in human MCF7 cells assessed as accumulation in S phase at 10 nM incubated for 24 hrs by PI staining based flow cytometry analysis (reference value: 19.50 %); assay type: functional
# MCF7 [12] = experiment: Disruption of microtubule organization in human MCF7 cells assessed as microtubules shrinkage around the nucleus at 10 nM incubated for 6 hrs by immunofluorescence based laser scanning confocal microscopic analysis; assay type: functional, cell-based; outline: as §2
# HUVEC [13] = experiment: Antimigratory activity against human HUVEC assessed as cell migration rate at 1 uM incubated for 12 hrs by wound healing assay (reference value: 68.5 %); assay type: functional
# MCF7 [14] = experiment: Induction of cell cycle arrest in human MCF7 cells assessed as reduction in Cdc25c expression incubated for 24 hrs by Western blot analysis; assay type: functional, cell-based; details: dose 10-100 nM
# Outline: (§5)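 MCF-7 cells treated 24 h with 0, 10, 50 or 100 nM compound and lysed in RIPA buffer. Equal protein loads separated by 8–12% SDS-PAGE, transferred to nitrocellulose and blocked with 5% milk. Probed overnight at 4 °C with primary antibodies to Cdc25c, Cdc2 and Cyclin B1, then HRP secondary, with ECL detection. Densitometry averaged from two independent experiments.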
# HUVEC [15] = experiment: Antimigratory activity against human HUVEC assessed as cell migration rate at 0.5 uM incubated for 12 hrs by wound healing assay (reference value: 68.5 %); assay type: functional
# MCF7 [16] = experiment: Disruption of microtubule organization in human MCF7 cells assessed as breakage and abnormal spindle formation incubated for 6 hrs by immunofluorescence based laser scanning confocal microscopic analysis; assay type: functional, cell-based; details: dose 10-100 nM; outline: as §2
# HUVEC [17] = experiment: Antimigratory activity against human HUVEC assessed as cell migration rate at 0.1 uM incubated for 12 hrs by wound healing assay (reference value: 68.5 %); assay type: functional
# MCF7 [18] = experiment: Induction of cell cycle arrest in human MCF7 cells assessed as reduction in CyclinB1 expression incubated for 24 hrs by Western blot analysis; assay type: functional, cell-based; details: dose 10-100 nM; outline: as §5
# HUVEC [19] = experiment: Antiinvasive activity against human HUVEC incubated for 24 hrs by crystal violet staining based inverted fluorescence microscopic transwell assay; assay type: functional, cell-based; details: dose 0.05-1 µM
# Outline: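 Transwell inserts pre-coated with Matrigel (5 h, 37 °C). Cells in serum-free medium with 0, 0.05, 0.1, 0.5 or 1 μM compound were added to the upper well at 5 × 10⁵ cells/mL; the lower chamber held ECM with 10% FBS. After 24 h at 37 °C, invaded cells were methanol-fixed, stained with 0.1% crystal violet and counted in three random fields. Mean ± SD, three independent experiments.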
# HUVEC [20] = experiment: Upregulation of TIMP-1 protein expression in HUVEC at 0.05 to 1 uM incubated for 24 hrs by Western blot analysis; assay type: functional; details: Homo sapiens, dose 0.05-1 µM; outline: as §4
# HUVEC [21] = experiment: Antimigratory activity against human HUVEC assessed as cell migration rate at 1 uM incubated for 24 hrs by wound healing assay (reference value: 100 %); assay type: functional
# HUVEC [22] = experiment: Cytotoxicity against HUVEC cells assessed as reduction in cell growth incubated for 72 hrs by MTT assay; assay type: cell-based; details: Homo sapiens; outline: as §1
# HUVEC [23] = experiment: Antimigratory activity against human HUVEC assessed as cell migration rate at 0.5 uM incubated for 24 hrs by wound healing assay (reference value: 100 %); assay type: functional
# MCF7 [24] = experiment: Induction of cell cycle arrest in human MCF7 cells assessed as accumulation in G2/M phase at 10 nM incubated for 24 hrs by PI staining based flow cytometry analysis (reference value: 16.81 %); assay type: functional
# HUVEC [25] = experiment: Antivascular activity against HUVEC assessed as reduction in tube formation at 0.1 microM incubated for 6 hrs by matrigel based inverted fluorescence microscopic analysis; assay type: functional, cell-based; details: Homo sapiens; outline: as §3
# MCF7 [26] = experiment: Reduction in VEGF-A expression in human MCF7 cells at 50 to 100 nM incubated for 24 hrs by Western blot analysis; assay type: functional, cell-based; details: dose 50-100 nM
# Outline: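 MCF-7 cells treated with compound at various concentrations for 24 h. VEGF-A protein assessed by western blot (RIPA lysis, SDS-PAGE, nitrocellulose transfer, ECL detection) with quantitative densitometry. Mean ± SD, three independent experiments.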
# MCF7 [27] = experiment: Induction of cell cycle arrest in human MCF7 cells assessed as accumulation in S phase at 5 nM incubated for 24 hrs by PI staining based flow cytometry analysis (reference value: 19.50 %); assay type: functional
# Sus scrofa = species on record: Sus scrofa; experiment: (§6) Inhibition of pig brain tubulin polymerization by spectrophotometric method; assay type: tissue-based
# Outline: (§7)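 Pig brain tubulin, purified by three assembly/disassembly cycles and phosphocellulose chromatography, mixed with compound at various concentrations. Buffer: PEM (100 mM PIPES, 1 mM MgCl₂, 1 mM EGTA) with 1 mM GTP and 5% glycerol. Polymerization followed at 37 °C by light scattering at 340 nm; plateau absorbance used for calculation.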
# [28] = as §6; assay type: tissue-based, Sus scrofa; outline: as §7
# MCF7 [29] = experiment: Induction of cell cycle arrest in human MCF7 cells assessed as accumulation in G1 phase at 10 nM incubated for 24 hrs by PI staining based flow cytometry analysis (reference value: 63.70 %); assay type: functional
# MCF7 [30] = experiment: Induction of cell cycle arrest in human MCF7 cells assessed as reduction in Cdc2 expression incubated for 24 hrs by Western blot analysis; assay type: functional, cell-based; details: dose 10-100 nM; outline: as §5
smiles,measurement,setting,value
COc1ccc2c(Nc3cc(OC)c(OC)c(OC)c3)nn(C)c2n1,IC50,HeLa,6.07 µM
same,IC50,A549,> 50 µM
same,IC50,HepG2,6.24 µM
same,IC50,HCT-116,> 50 µM
same,IC50,WI-38,2.43 µM
same,IC50,MCF7 [1],> 50 µM
CCN(c1cc(OC)c(OC)c(OC)c1)c1n[nH]c2nc(OC)ccc12,IC50,HeLa,0.7 µM
same,IC50,A549,31.2 µM
same,IC50,HepG2,9.64 µM
same,IC50,HCT-116,16.7 µM
same,IC50,WI-38,8.03 µM
same,IC50,MCF7 [1],0.81 µM
COc1ccc2c(N(C)c3cc(OC)c(OC)c(OC)c3)n[nH]c2n1,Activity,MCF7 [2],Active
same,Activity,HUVEC [3],Dose-dependent effect
same,inhibition at 1 µM,HUVEC [4],100%
same,IC50,HeLa,0.21 µM
same,Activity,MCF7 [5],inactive
same,IC50,A549,6 µM
same,Activity,MCF7 [6],26.47%
same,Activity,HUVEC [7],26.4%
same,inhibition,HUVEC [8],Active
same,Activity,MCF7 [9],63.5%
same,Activity,HUVEC [10],Dose-dependent effect
same,Activity,MCF7 [11],10.11%
same,IC50,HepG2,4.79 µM
same,Activity,MCF7 [12],Active
same,Activity,HUVEC [13],10.9%
same,Activity,MCF7 [14],Dose-dependent effect
same,IC50,HCT-116,0.26 µM
same,IC50,WI-38,23.4 µM
same,IC50,MCF7 [1],0.067 µM
same,Activity,HUVEC [15],11.3%
same,Activity,MCF7 [16],Dose-dependent effect
same,Activity,HUVEC [17],12.4%
same,Activity,MCF7 [18],Dose-dependent effect
same,Activity,HUVEC [19],Dose-dependent effect
same,Activity,HUVEC [20],Active
same,Activity,HUVEC [21],22.4%
same,IC50,HUVEC [22],23.5 µM
same,Activity,HUVEC [23],26.6%
same,Activity,MCF7 [24],80.73%
same,Activity,HUVEC [25],Active
same,inhibition,MCF7 [26],Active
same,Activity,MCF7 [27],10.02%
same,inhibition,Sus scrofa,Dose-dependent effect
same,IC50,[28],14 µM
same,Activity,MCF7 [29],9.16%
same,Activity,MCF7 [30],Dose-dependent effect
COc1ccc(/C=C\c2cc(OC)c(OC)c(OC)c2)cc1O [COMBRETASTATIN A4],IC50,HeLa,0.005 µM
same,IC50,A549,0.058 µM
same,IC50,HepG2,0.28 µM
same,IC50,HCT-116,0.029 µM
same,IC50,WI-38,31.6 µM
same,IC50,MCF7 [1],0.034 µM
COc1ccc2c(N(C)c3cc(OC)c(OC)c(OC)c3)nn(C)c2n1,IC50,HeLa,0.59 µM
same,IC50,A549,> 50 µM
same,IC50,HepG2,2.52 µM
same,IC50,HCT-116,> 50 µM
same,IC50,WI-38,22.8 µM
same,IC50,MCF7 [1],> 50 µM
COc1ccc2c(N(Cc3ccccc3)c3cc(OC)c(OC)c(OC)c3)n[nH]c2n1,IC50,HeLa,3.19 µM
same,IC50,A549,> 50 µM
same,IC50,HepG2,7.38 µM
same,IC50,HCT-116,3.37 µM
same,IC50,WI-38,1.67 µM
same,IC50,MCF7 [1],10.3 µM
COCCN(c1cc(OC)c(OC)c(OC)c1)c1n[nH]c2nc(OC)ccc12,IC50,HeLa,1.77 µM
same,IC50,A549,31.8 µM
same,IC50,HepG2,> 50 µM
same,IC50,HCT-116,3.66 µM
same,IC50,WI-38,30.9 µM
same,IC50,MCF7 [1],1.72 µM
COc1ccc2c(N(CCF)c3cc(OC)c(OC)c(OC)c3)n[nH]c2n1,IC50,HeLa,0.012 µM
same,IC50,A549,0.2 µM
same,IC50,HepG2,5.79 µM
same,IC50,HCT-116,0.12 µM
same,IC50,WI-38,16.5 µM
same,IC50,MCF7 [1],0.102 µM
same,inhibition,Sus scrofa,Dose-dependent effect
same,IC50,[28],55.7 µM
